Test [1] can be described thus: Anti-inflammatory activity in Sprague-Dawley rat primary mixed glial cells assessed as inhibition of LPS-induced NO production at 50 uM pretreated for 2 hrs followed by LPS addition measured after 48 hrs by Griess assay (reference value: 100%). Also on record: scale not given: the % may be the effect or the level left. The test is classed as functional, Primary glial cell.

The subject of test [2] is Cortical neurone. Briefly: Neuroprotective activity against fibril amyloid beta (25 to 35)-induced cell death in Sprague-Dawley rat 5 day old neonatal primary cortical neurons assessed as cell death at maximum non toxic concentration pretreated for 2 hrs followed by 10 uM fibril amyloid beta (25 to 35) addition measured after 48 hrs by MTT assay (reference value: 39.20 +/- 0.88%). The test is classed as functional. The method, boiled down: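 Rat cortical neurons from pups, papain-dissociated, cytosine arabinoside (5 μM, 1 day) to remove non-neuronal cells, used at DIV5. Vehicle 0.1% DMSO or compound pretreatment before fAβ25–35 (aged 1 week at 37 °C). Viability by MTT reduction: 0.5 mg/mL for 1 h, formazan dissolved in DMSO, OD600. Mean ± SD of three independent experiments.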

In test [3] the test system is Cortical neurone. The test is described as follows: Neuroprotective activity against glutamate-induced cell death in Sprague-Dawley rat 10 days old neonatal primary cortical neurons assessed as cell death at maximum non toxic concentration pretreated for 2 hrs followed by 30 uM glutamate addition measured after 24 hrs by MTT assay (reference value: 41.22 +/- 3.40%). The test is classed as functional. (In general: Tetrazolium assays rely on reduction of a dye to a coloured formazan, in cell work by metabolically active cells.)

Test [4] can be described thus: Antioxidant activity assessed as ABTS radical cation scavenging activity by measuring trolox equivalents by spectrophotometric analysis. The test is classed as functional.
The subject of test [5] is Cortical neurone. Briefly: Neuroprotective activity against fibril amyloid beta (25 to 35)-induced cell death in Sprague-Dawley rat 5 days old neonatal primary cortical neurons assessed as increase in cell viability pretreated for 2 hrs followed by 10 uM fibril amyloid beta (25 to 35) addition measured after 48 hrs by MTT assay. The test is classed as functional, cell-based. The method, boiled down:
(§1)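 Cortical neurons pretreated 2 h with vehicle (0.1% DMSO) or compound at maximum nontoxic concentration. Then exposed at DIV5 to fibrillar Aβ25–35 (10 μM, 48 h) or at DIV10 to glutamate (30 μM, 24 h). MTT 0.5 mg/mL for 1 h, formazan dissolved in DMSO, OD read at 600 nm. Mean ± SD of three independent experiments.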

Test [6] can be described thus: Anti-inflammatory activity in Sprague-Dawley rat primary mixed glial cells assessed as inhibition of LPS-induced NO production pretreated for 2 hrs followed by LPS addition measured after 48 hrs by Griess assay. The test is classed as functional, cell-based. The settings on record: Glial cell. The method, boiled down:
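Mixed cortical glia kept 3 days in DMEM/F12 with 10% FBS, medium changed, 4 more days, then 9 days in Neurobasal/B27 (16 days total). Cultures activated 2 days after medium refresh with 100 ng/mL LPS for 48 h, with compound at maximum nontoxic concentration. Medium nitrite read by Griess reagent at 540 nm against NaNO2 standard. Mean ± SD, three independent experiments.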

Test [7] concerns Cortical neurone. The test is described as follows: Neuroprotective activity against glutamate-induced cell death in Sprague-Dawley rat 10 days old neonatal primary cortical neurons assessed as increase in cell viability pretreated for 2 hrs followed by 30 uM glutamate addition measured after 24 hrs by MTT assay. Format: functional, cell-based. The method, boiled down:
as §1

Among the data in ChEMBL document CHEMBL4043092, “Neuroprotective and Antineuroinflammatory Effects of Hydroxyl-Functionalized Stilbenes and 2-Arylbenzo[b]furans” (J Med Chem, 2017) are Activity and EC50 values, retold here.

`COc1cc(Br)c(/C=C/c2cc(Br)cc(OC)c2O)cc1OC`: the values for the Activity (in test [1]; with Cortical neurone [2]; in the test on Cortical neurone [3]) were 94.57%, 38.78% and 41.17%, respectively.

As for `CCOC(=O)/C=C/c1cc(/C=C/c2ccc3c(c2)OCO3)c(O)c(OC)c1`, the Activity in test [1] amounted to 139.87%; with Cortical neurone [2], 39.08%; in the test with Cortical neurone [3], 41.26%.

For the molecule `CCOC(=O)/C=C/c1cccc(/C=C/c2cc(OC)c(OC)c(OC)c2)c1`, the Activity is reported as 75.6% in test [1], 35.98% in the test with Cortical neurone [2] and 43.29% with Cortical neurone [3].

On to `COc1cc(/C=C/c2ccc3c(c2)OCO3)cc(OC)c1OC`, for which the Activity in test [1] is 83.73%; with Cortical neurone [2], 45.46%; in the test on Cortical neurone [3], 36.43%.

Regarding `COc1cc(/C=C/c2ccccc2O)c(Br)c(OC)c1OC`, the Activity in test [1] is on record as 105.48%; with Cortical neurone [2] it was 37.67%; with Cortical neurone [3], 47.1%.

On to `COc1ccc(/C=C/c2ccc3c(c2)OCO3)cc1O`, for which the figures for the Activity (in test [1]; with Cortical neurone [2]; in the test with Cortical neurone [3]) were 81.35%, 43.51% and 30.94%, respectively.

For the molecule `CCOC(=O)/C=C/c1ccc(OC)c(O)c1/C=C/c1ccc(OC)c(OC)c1`, the Activity in test [1] was 106.26%; in the test with Cortical neurone [2], 38.07%; in the test with Cortical neurone [3], 44.3%.

On to `CCOC(=O)/C=C/c1c(/C=C/c2ccc(OC)cc2)cc(OC)c(OC)c1OC`, for which the Activity turned out to be 59.11% in test [1], 36.93% with Cortical neurone [2] and 41.07% in the test on Cortical neurone [3].

In the case of `CCOC(=O)/C=C/c1cc2c(cc1/C=C/c1cccc(OC)c1O)OCO2`, the Activity in test [1] came to 75.33%; with Cortical neurone [2], 41.57%; in the test on Cortical neurone [3], 41.64%.

In general, EC50 refers to the concentration that produces a half-maximal response. On to `O=C(O)/C=C/c1ccc(O)c2c1C=Cc1cc(O)c(O)cc1O2` [TOURNEFOLIC ACID B], for which the Activity in test [4] worked out at 1.27 mMequiv; in test [1], 98.77%; in the test on Cortical neurone [2] it was 24.66%; in the test with Cortical neurone [3] it was 42.43%. Also, the EC50 with Cortical neurone [5] amounted to 35.7 µM.

For `COc1ccc(/C=C/c2cc(Br)cc(OC)c2O)cc1OC`, the Activity in test [1] was found to be 88.34%; in the test on Cortical neurone [2], 41.5%; in the test on Cortical neurone [3] it was 42.09%.

With `COc1cc(Br)c(/C=C/c2cccc(OC)c2O)cc1OC`, the Activity in test [1] was 102.71%; in the test on Cortical neurone [2], 39.67%; in the test with Cortical neurone [3], 42.89%.

As for `CCOC(=O)/C=C/c1ccc(OC)c(O)c1/C=C/c1cc(OC)c(OC)c(OC)c1`, the Activity is 114.19% in test [1], 42.53% with Cortical neurone [2] and 43.06% with Cortical neurone [3].

On to `COc1ccc(Br)c2cc(-c3ccc4c(c3)OCO4)oc12`, for which the Activity in test [1] turned out to be 202.71%; in the test with Cortical neurone [2], 43.98%; with Cortical neurone [3] it was 46.84%.

With `CCOC(=O)/C=C/c1cc(OC)c(OC)cc1/C=C/c1ccccc1O`, the Activity in test [1] is recorded as 73.27%; in the test with Cortical neurone [2], 36.56%; in the test with Cortical neurone [3], 43.3%.

For `COc1ccc(/C=C/c2cc(C=O)cc(OC)c2O)cc1OC`, the Activity in test [1] amounted to 27.99%; with Cortical neurone [2], 48.16%; in the test on Cortical neurone [3], 37.02%. The figures for the EC50 (in test [6]; with Cortical neurone [7]; in the test with Cortical neurone [5]) were 43 µM, more than 50 µM and more than 50 µM, respectively.

Consider `CCOC(=O)/C=C/c1ccc(OC)c(O)c1/C=C/c1ccc2c(c1)OCO2`, for which the Activity was 70.98% in test [1], 38.17% in the test on Cortical neurone [2] and 49.21% in the test on Cortical neurone [3]. The results for the half-maximal effective concentration (EC50) (in test [6]; with Cortical neurone [7]; in the test on Cortical neurone [5]) were 67 µM, more than 50 µM and more than 50 µM, respectively.

Regarding `Oc1ccc(-c2cc3cc(Br)cc(O)c3o2)cc1`, the Activity amounted to 101.84% in test [1], 30.1% with Cortical neurone [2] and 33.02% with Cortical neurone [3].

Consider `CCOC(=O)/C=C/c1cc(O)c(O)cc1-c1cc2cccc(O)c2o1`, for which the Activity is 0.2 mMequiv in test [4], 38.13% in test [1], 31.58% in the test with Cortical neurone [2] and 43.5% in the test on Cortical neurone [3]. In addition, the EC50 was 82.5 µM in test [6], more than 50 µM in the test with Cortical neurone [7] and more than 50 µM in the test with Cortical neurone [5].

As to `COc1cccc(/C=C/c2ccc3c(c2)OCO3)c1O`, the Activity is listed as 101% in test [1], 46.98% in the test with Cortical neurone [2] and 38.42% with Cortical neurone [3].

As for `CCOC(=O)/C=C/c1cc2c(cc1/C=C/c1ccc(OC)cc1)OCO2`, the figures for the Activity (in test [1]; with Cortical neurone [2]; with Cortical neurone [3]) were 74.88%, 41.62% and 37.28%, respectively.

Turning to `CCOC(=O)/C=C/c1cc2c(cc1/C=C/c1cc(OC)c(OC)c(OC)c1)OCO2`, the values for the Activity (in test [1]; in the test on Cortical neurone [2]; in the test on Cortical neurone [3]) were 127.76%, 41.76% and 43.95%, respectively.

For `Oc1cc(-c2cc3ccccc3o2)c(Br)c(O)c1O`, the Activity in test [4] is 0.97 mMequiv; in test [1] it was 24.92%; in the test with Cortical neurone [2], 42.34%; in the test on Cortical neurone [3] it was 41.89%. Further, the values for the EC50 (in test [6]; in the test with Cortical neurone [7]; with Cortical neurone [5]) were 39.2 µM, more than 20 µM and more than 20 µM, respectively.

With `COC(=O)/C=C/c1ccc(O)c2c1C=Cc1cc(O)c(O)cc1O2`, the Activity in test [4] came to 1.48 mMequiv; in test [1], 99.63%; with Cortical neurone [2], 40.12%; with Cortical neurone [3] it was 20.38%. The EC50 with Cortical neurone [7] is more than 50 µM.

In the case of `COc1cc(Br)cc(/C=C/c2ccc3c(c2)OCO3)c1O`, the Activity was found to be 48.79% in test [1], 45.74% in the test on Cortical neurone [2] and 45.69% with Cortical neurone [3]. Further, the EC50 in test [6] was 84.8 µM; with Cortical neurone [7], more than 20 µM; in the test on Cortical neurone [5] it was more than 10 µM.

For the molecule `CCOC(=O)/C=C/c1cc(OC)c(OC)cc1/C=C/c1cc(OC)c(OC)c(OC)c1`, the Activity was determined as 123.48% in test [1], 41.59% in the test on Cortical neurone [2] and 39.47% in the test with Cortical neurone [3].

For the molecule `CCOC(=O)/C=C/c1cccc(/C=C/c2cc(O)c(O)c(O)c2)c1`, the Activity in test [1] came out at 26.02%; in the test on Cortical neurone [2], 41.19%; in the test on Cortical neurone [3], 42.05%. Moreover, the concentration for a half-maximal effect (EC50) was 48.9 µM in test [6], more than 50 µM with Cortical neurone [7] and more than 50 µM with Cortical neurone [5].

For the molecule `Oc1cc(-c2cc3cc(Br)cc(O)c3o2)cc(O)c1O`, the Activity in test [1] is listed as 106.67%; in the test on Cortical neurone [2], 45.8%; in the test with Cortical neurone [3], 43.67%.

Consider `CCOC(=O)/C=C/c1cc(OC)c(OC)cc1/C=C/c1cccc(OC)c1O`, for which the Activity in test [1] turned out to be 89.35%; in the test on Cortical neurone [2], 41.24%; with Cortical neurone [3], 42.73%.

As to `COc1cccc(/C=C/c2ccc3c(c2)OCO3)c1OC`, the figures for the Activity (in test [1]; with Cortical neurone [2]; in the test with Cortical neurone [3]) were 95.92%, 38.18% and 44.02%, respectively.

For the molecule `CCOC(=O)/C=C/c1ccc(/C=C/c2cc(OC)c(OC)c(OC)c2)cc1`, the Activity is on record as 91.44% in test [1], 44.43% in the test on Cortical neurone [2] and 44.56% in the test on Cortical neurone [3].
